According to PMC3057960 (Cancer research, 2010):
Peptide text beside a SMILES is read from it.

How the values were obtained:
[1] = Stability in mouse serum by radio HPLC; assay type: in vitro ADME; conditions: tracer in PBS with equal volume of mouse serum, 37°C, 4 hours
Summary of the method: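 Radiotracer in PBS was mixed with an equal volume of mouse serum and incubated at 37°C. Samples taken at 1 and 4 hours were quenched with one volume of solvent A (99.9% H2O, 0.1% TFA) plus one volume of DMF, centrifuged, passed through a 0.2 micron spin filter and analysed by radio HPLC.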

[2] = Repeated imaging in immunocompetent mice, immune response; assay type: in vivo, mouse; conditions: up to 6 imaging sessions over 8 months, data not shown
[3] = Ex vivo biodistribution in healthy mice; conditions: mouse, iv, total radioactivity
Summary of the method: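 Healthy mice (N=5) were anaesthetised and given 66.3-70.6 μCi (2.45-2.61 MBq) of radiolabelled test compound in 150 μl PBS by tail vein, then euthanised 1 hour post-injection. Organs were removed, weighed and gamma counted, giving %ID/g or %ID/cm3. Soft-tissue density was taken as 1 g/cm3. Lung density was lung weight divided by CT volume from pre-injection CT. Mean ± standard error mean.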

[4] = In vivo stability: urine metabolite analysis by radio HPLC; conditions: mouse urine collected 1 hour post-injection, 3 mice
Summary of the method: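 Urine was collected 1 hour after tail-vein injection of radiolabelled test compound (66.3-70.6 μCi in 150 μl PBS) from 3 of the healthy biodistribution mice. Samples were diluted to 1 mL with solvent A (99.9% H2O, 0.1% TFA) and analysed by radio HPLC.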

## CC(C)C[C@@H]1NC(=O)[C@@H]2CSSC[C@@H](C(=O)NCC(N)=O)NC(=O)[C@H](Cc3ccccc3)NC(=O)CNC(=O)[C@H](CC(N)=O)NC(=O)[C@@H]3CCCN3C(=O)CNC(=O)[C@@H]3CSSC[C@H](NC(=O)[C@H]([C@@H](C)O)NC(=O)[C@H](CC(C)C)NC(=O)[C@@H]4CCCN4C(=O)[C@@H]4CCCN4C(=O)[C@H](CC(N)=O)NC(=O)[C@H](CC(=O)O)NC(=O)CNC(=O)[C@H](CCCNC(=N)N)NC(=O)[C@@H]4CCCN4C(=O)[C@H](CCCNC(=N)N)NC(=O)[C@@H]4CCCN4C(=O)[C@@H](NC(=O)CNC(=O)CN4CCN(CC(=O)O)CCN(CC(=O)O)CCN(CC(=O)O)CC4)CSSC[C@H](NC(=O)CNC(=O)[C@H](C)NC1=O)C(=O)N[C@@H](C(C)C)C(=O)N3)C(=O)N[C@@H](CO)C(=O)N[C@@H](CCC(N)=O)C(=O)N[C@@H](CC(=O)O)C(=O)N[C@@H](CO)C(=O)N[C@@H](CC(=O)O)C(=O)N2 [^64Cu-DOTA-knottin 2.5F, metal not drawn] (HELM PEPTIDE1{[O=C(O)CN1CCN(CC(=O)O)CCN(CC(=O)[*:2])CCN(CC(=O)O)CC1].G.C.P.R.P.R.G.D.N.P.P.L.T.C.S.Q.D.S.D.C.L.A.G.C.V.C.G.P.N.G.F.C.G.[am]}$PEPTIDE1,PEPTIDE1,3:R3-25:R3|PEPTIDE1,PEPTIDE1,15:R3-27:R3|PEPTIDE1,PEPTIDE1,21:R3-33:R3$$$V2.0; N-terminus and C-terminus assumed)
[1]
  Serum stability: highly stable
[2]
  Acute immune response on repeated imaging: without the observation of an acute immune response
[3]; kidneys
  tissue uptake per volume at 1 h: 11.4 ± 1.45 %ID/mL
[3]; stomach, intestine, spleen, liver
  tissue uptake per volume at 1 h: 1.28 to 2.53 %ID/mL
[4]
  Stability in vivo, excretion in urine: mainly excreted intact
